# What was measured:
# [1] = system: Cavia porcellus; experiment: (§1) In vivo inhibition of LTE4 (leukotriene)-induced administration; format: functional
# [2] = system: Rattus norvegicus; experiment: In vivo inhibition of LTE4 (leukotriene)-induced skin wheal formation in rat and percent inhibition was reported at 100 mg/Kg administered perorally; settings: po
# [3] = target: T1, Thromboxane-A synthase (Homo sapiens, UniProt P24557); experiment: Inhibition of human platelet thromboxane synthase (TXA2) was determined in human platelets
# T1 sequence (P24557 whole entry): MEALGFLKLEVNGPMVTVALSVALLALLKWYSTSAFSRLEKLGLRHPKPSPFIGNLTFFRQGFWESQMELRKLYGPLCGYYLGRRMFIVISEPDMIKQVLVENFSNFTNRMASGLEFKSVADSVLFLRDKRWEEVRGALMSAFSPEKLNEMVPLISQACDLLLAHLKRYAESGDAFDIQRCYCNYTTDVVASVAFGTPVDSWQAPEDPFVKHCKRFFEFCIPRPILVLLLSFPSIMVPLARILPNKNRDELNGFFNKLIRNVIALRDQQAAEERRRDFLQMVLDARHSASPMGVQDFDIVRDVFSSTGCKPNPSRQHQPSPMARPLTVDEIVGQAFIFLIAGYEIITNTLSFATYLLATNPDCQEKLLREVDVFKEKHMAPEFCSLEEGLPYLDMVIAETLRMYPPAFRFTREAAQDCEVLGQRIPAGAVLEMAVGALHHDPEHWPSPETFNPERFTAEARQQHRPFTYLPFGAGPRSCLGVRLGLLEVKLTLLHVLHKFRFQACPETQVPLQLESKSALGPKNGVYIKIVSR
# Procedure, shortened: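 The enzyme source was microsomal fractions of human platelets. Conversion of [14C]PGH2 to [14C]TXB2 ran 2 min at 22 °C and was then stopped. Products were ether-extracted, separated by TLC and counted. Compounds were tested in triplicate at three log-spaced concentrations, and IC50 was obtained by linear regression.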
# [4] = system: Rattus norvegicus; experiment: In vivo inhibition of LTE4 (leukotriene)-induced skin wheal formation in rat and percent inhibition was reported at 10 mg/Kg administered intravenously; settings: iv
# [5] = species on record: Cavia porcellus; experiment: Evaluated for inhibition of slow reacting substance of anaphylaxis (SRS-A) induced contractions in guinea pig ileum strips; format: functional
# Procedure, shortened: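 Guinea pig ileum strips were contracted with SRS-A at 5.0 units/mL, the level giving 50% of maximal contraction. Each compound was tested in duplicate at three concentrations giving 10–90% inhibition. IC50 was obtained by linear regression.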
# [6] = system: Cavia porcellus; experiment: as §1; format: functional; remark: listed apart in the source
# [7] = system: Cavia porcellus; experiment: In vivo inhibition of LTE4 (leukotriene)-induced bronchoconstrictions in guinea pig and percent inhibition was reported at 100 mg/Kg administered perorally; format: functional; settings: po
# Procedure, shortened: (§2)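 Guinea pigs pretreated with propranolol were challenged with LTE4. The drug was given either 10 mg/kg iv 30 s before challenge or 100 mg/kg orally 2 h before. Bronchoconstriction was scored as percent inhibition versus control animals. Oral ID50 was calculated from varying oral doses.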
# [8] = system: Cavia porcellus; experiment: In vivo inhibition of LTE4 (leukotriene)-induced bronchoconstrictions in guinea pig and percent inhibition was reported at 10 mg/Kg administered intravenously; format: functional; settings: iv; procedure, shortened: as §2
# [9] = system: Rattus norvegicus; experiment: In vivo inhibition of LTE4 (leukotriene)-induced skin wheal formation in rat
# [10] = system: Cavia porcellus; experiment: In vivo inhibition of LTE4 (leukotriene)-induced bronchoconstrictions in guinea pig and ID50 was reported perorally; format: functional; procedure, shortened: as §2
# [11] = system: Rattus norvegicus; experiment: In vivo inhibition of LTE4 (leukotriene)-induced skin wheal formation in rat determined after (iv) administration of a dose of 10 mg/kg
# [12] = system: Rattus norvegicus; experiment: In vivo inhibition of LTE4 (leukotriene)-induced skin wheal formation in rat determined after (po) administration of a dose of 100 mg/Kg
# [13] = system: Cavia porcellus; experiment: In vivo inhibition of LTE4 (leukotriene)-induced bronchoconstrictions in guinea pig after oral administration; format: functional; procedure, shortened: as §2
# [14] = system: Rattus norvegicus; experiment: Compound was evaluated in vivo by rat passive cutaneous anaphylaxis test (PCA)after oral administration; settings: read-out: ID50 (the source's name)
# [15] = system: Rattus norvegicus; experiment: In vivo inhibition of LTE4 (leukotriene)-induced skin wheal formation in rat; remark: listed apart in the source
# [16] = species on record: Cavia porcellus; experiment: Ability to inhibit bronchoconstriction in guinea pig induced by histamine
# [17] = species on record: Cavia porcellus; experiment: Ability to inhibit bronchoconstriction in guinea pig induced by platelet activating factor
# [18] = system: Rattus norvegicus; experiment: Compound was evaluated in vivo by rat passive cutaneous anaphylaxis test (PCA) after oral administration; format: functional
# [19] = species on record: Cavia porcellus; experiment: Ability to inhibit bronchoconstriction induced in actively sensitized guinea pig by antigen-induced de novo biosynthesis of SRS-A; format: functional
IC50 [3],IC50 [5],Compound,also measured
0.1 µM,1 µM,CC(C)c1ccc2nc3ccc(C(=O)NCCCCCc4cccnc4)cn3c(=O)c2c1.Cl.Cl,Inhibition [1]: 84%; inhibition in vivo at 100 mg/kg [2]: 65%; inhibition in vivo at 10 mg/kg [4]: 61%; Inhibition [6]: 21%
> 10 µM,1 µM,CC(C)c1ccc2nc3ccc(C(=O)NCCCCc4ccccn4)cn3c(=O)c2c1,–
0.05 µM,3 µM,O=C(NCCCCc1cccnc1)c1ccc2nc3ccc(O)cc3c(=O)n2c1,–
0.02 µM,8 µM,O=C(NCCCCc1cccnc1)c1ccc2nc3cc(Cl)ccc3c(=O)n2c1,–
–,> 10 µM,O=C(O)c1ccc(OCCn2ccnc2)cc1 [DAZOXIBEN],inhibition in vivo at 100 mg/kg [2]: 11%; inhibition in vivo at 100 mg/kg [7]: 81%; inhibition in vivo at 10 mg/kg [4]: 9%; inhibition in vivo at 10 mg/kg [8]: 88%
0.2 µM,10 µM,COc1ccc2nc3ccc(C(=O)NCCCCc4cccnc4)cn3c(=O)c2c1,–
1 µM,8 µM,CC(CCCc1cccnc1)NC(=O)c1ccc2nc3ccc(C(C)C)cc3c(=O)n2c1 (centres undefined),–
0.1 µM,5 µM,Cc1ccc2nc3ccc(C(=O)NCCCCc4cccnc4)cn3c(=O)c2c1,–
0.2 µM,5 µM,CC(C)c1ccc2nc3ccc(C(=O)NCCCCc4cncnc4)cn3c(=O)c2c1,–
5 µM,9 µM,Cc1nccn1CCCCNC(=O)c1ccc2nc3ccc(C(C)C)cc3c(=O)n2c1,–
0.6 µM,1 µM,CC(C)c1ccc2nc3ccc(C(=O)N(C)CCCCc4cccnc4)cn3c(=O)c2c1,–
0.6 µM,5 µM,CC(C)c1ccc2nc3ccc(C(=O)NCCSCc4cccnc4)cn3c(=O)c2c1,–
0.1 µM,5 µM,CC(C)c1ccc2nc3ccc(C(=O)NCCCc4cccnc4)cn3c(=O)c2c1,–
4 µM,10 µM,CC(C)c1ccc2nc3ccc(C(=O)NCCc4cccnc4)cn3c(=O)c2c1,–
0.1 µM,1 µM,CC(C)c1ccc2nc3ccc(C(=O)NCCCCc4ccncc4)cn3c(=O)c2c1.Cl.Cl,inhibition in vivo at 100 mg/kg [2]: 63%; IC50 [9]: 90 mg/kg; ID50 mg/kg [10]: 57; inhibition in vivo at 100 mg/kg [7]: 73%; inhibition in vivo at 10 mg/kg [4]: 54%; inhibition in vivo at 10 mg/kg [8]: 89%
0.1 µM,7 µM,Cc1cc2nc3ccc(C(=O)NCCCCc4cccnc4)cn3c(=O)c2cc1C,–
0.02 µM,5 µM,O=C(NCCCCc1cccnc1)c1ccc2nc3ccccc3c(=O)n2c1,–
0.2 µM,1 µM,CC(C)c1ccc2nc3ccc(C(=O)NCCCCc4cccnc4)cn3c(=O)c2c1,Inhibition [1]: 94%; IC50 [9]: 70 mg/kg; Inhibition [6]: 76%; inhibition in vivo at 10 mg/kg [11]: 60%; inhibition in vivo at 100 mg/kg [12]: 61%; ID50 mg/kg [13]: 60
–,1 µM,CC(C)c1ccc2nc3ccc(C(=O)NCCCCCCc4cccnc4)cn3c(=O)c2c1,inhibition in vivo at 100 mg/kg [2]: 62%; inhibition in vivo at 100 mg/kg [7]: 28%; inhibition in vivo at 10 mg/kg [4]: 70%; inhibition in vivo at 10 mg/kg [8]: 71%
–,–,CC(C)c1ccc2nc3ccc(C(=O)O)cn3c(=O)c2c1,ED50 [14]: 0.45 mg/kg
0.02 µM,> 10 µM,COc1ccc2c(=O)n3cc(C(=O)NCCCCc4cccnc4)ccc3nc2c1,–
0.5 µM,5 µM,CC(C)c1ccc2nc3ccc(C(=O)NC(C)(C)CCCc4cccnc4)cn3c(=O)c2c1,–
0.05 µM,0.8 µM,CC(C)c1ccc2nc3ccc(C(=O)NCCCCOc4cccnc4)cn3c(=O)c2c1.Cl.Cl,inhibition in vivo at 100 mg/kg [2]: 56%; IC50 [9]: 100 mg/kg; inhibition in vivo at 100 mg/kg [7]: 60%; inhibition in vivo at 10 mg/kg [4]: 64%; inhibition in vivo at 10 mg/kg [8]: 94%
0.3 µM,5 µM,CC(CCc1cccnc1)NC(=O)c1ccc2nc3ccc(C(C)C)cc3c(=O)n2c1 (centres undefined),–
0.2 µM,> 10 µM,CC(C)c1ccc2nc3ccc(C(=O)NCCCCCCCc4cccnc4)cn3c(=O)c2c1,–
0.3 µM,9 µM,O=C(NCCCCc1cccnc1)c1ccc2nc3cc4c(cc3c(=O)n2c1)CCCC4,–
0.1 µM,> 10 µM,O=C(NCCCCc1cccnc1)c1ccc2nc3ccc(Br)cc3c(=O)n2c1,–
0.2 µM,1 µM,CC(C)c1ccc2nc3ccc(C(=O)NCCCCn4ccnc4)cn3c(=O)c2c1.Cl.Cl,IC50 [15]: 46 mg/kg; inhibition in vivo at 100 mg/kg [2]: 63%; ID50 mg/kg [10]: 47; inhibition in vivo at 100 mg/kg [7]: 87%; inhibition in vivo at 10 mg/kg [4]: 26%; ID50 mg/kg [16]: 39; inhibition in vivo at 10 mg/kg [8]: 87%; ID50 mg/kg [17]: 13; ID50 mg/kg [18]: 20; ID50 mg/kg [19]: 50
0.06 µM,10 µM,CC(C)Oc1ccc2nc3ccc(C(=O)NCCCCc4cccnc4)cn3c(=O)c2c1,–

Compound,IC50 [3],IC50 [5],also measured
CCCc1c(OCC(O)COc2ccc3c(=O)cc(C(=O)O)oc3c2CCC)ccc(C(C)=O)c1O (centres undefined) [FPL-55712],10 µM,–,inhibition in vivo at 100 mg/kg [2]: 2%; inhibition in vivo at 100 mg/kg [7]: 23%; inhibition in vivo at 10 mg/kg [4]: 88%; inhibition in vivo at 10 mg/kg [8]: 98%
